FLuc act counter: firefly luciferase counter-screen for stimulation assays; 200,000 tested, under 10 active; P08659; activation factor at 10 µM; ATPlite luciferase biochemical, luminescence, 10 min; 0 = ATP-free wells, 1 = DMSO control;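 active means luciferase activation factor, scaled between plate controls, of at least 2 with compound at 10 µM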
Target sequence (P08659 whole entry, looked up): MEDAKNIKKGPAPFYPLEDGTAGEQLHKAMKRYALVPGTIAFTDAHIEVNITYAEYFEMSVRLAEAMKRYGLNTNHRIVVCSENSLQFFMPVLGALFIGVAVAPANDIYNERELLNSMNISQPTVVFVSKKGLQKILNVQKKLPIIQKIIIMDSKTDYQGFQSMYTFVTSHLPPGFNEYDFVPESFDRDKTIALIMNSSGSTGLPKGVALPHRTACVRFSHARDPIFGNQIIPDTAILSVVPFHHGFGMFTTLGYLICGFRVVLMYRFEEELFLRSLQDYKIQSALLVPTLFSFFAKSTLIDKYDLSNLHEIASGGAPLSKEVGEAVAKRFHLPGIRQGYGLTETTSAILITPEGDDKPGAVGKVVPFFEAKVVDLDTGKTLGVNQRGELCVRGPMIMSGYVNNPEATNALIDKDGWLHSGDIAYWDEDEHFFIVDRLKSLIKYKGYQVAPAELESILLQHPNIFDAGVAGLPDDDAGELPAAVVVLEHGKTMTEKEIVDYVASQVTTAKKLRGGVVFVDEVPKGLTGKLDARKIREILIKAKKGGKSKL
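Assay system: Luciferase/luciferin detection reagent, cell-free biochemical luciferase assay / Also added: ATP substrate / Schedule: 10 min at ambient temperature / Measured by: luminescence measurement of luciferase light output / Benchmarks: low control with PBS replacing ATP, high control enzyme plus ATP without compound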
APP 5'UTR act: activates APP 5'UTR luciferase reporter. SH-SY5Y APP 5'UTR luciferase reporter, luminescence; zero percent = DMSO vehicle wells. AID 1276. activation, % at 2 µM. 190,000 compounds, 1% hits;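 active means activation above a set limit, based on mean plus 3 SD of controls, cut at about 140% in these data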
TRAIL sens C8: sensitizes caspase-8 expressing cells to TRAIL; NB7+C8 cells + TRAIL, ATPlite viability luminescence; inhibition (viability loss, TRAIL sensitization), % at 10 µM; 360,000 compounds, 1% hits;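 active means compounds causing at least 50% loss of cell viability in the single-dose screen, relative to plate controls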
PPC-1+TRAIL kill: compounds killing PPC-1 cancer cells with TRAIL present (potentiator screen, no TRAIL-free arm) | PPC-1 cells + TRAIL, ATPLite viability luminescence | cell killing (% activity), % at 4 µM or 5 µM | 220,000 compounds, 0.41% hits;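 active means cell killing above 50% in the first pass at 4 µM, then a duplicate retest at 5 µM averaging 50% or more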;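 further: plate controls were cells with TRAIL plus DMSO for no effect and medium-only wells lacking cells for full effect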
NF-kB expr up: NF-kB expression increase, human neuronal cells | NF-kB reporter expression; stronger effect = higher value | fold change at 12.5 µM | 190,000 compounds, 1.6% hits; in the data active means fold change above about 3.3
FLuc inhib CS: inhibits firefly luciferase, flagging false hits in luciferase inhibition screens; P08659; ATPLite firefly luciferase biochemical luminescence, 10 min; inhibition, % at 10 µM; 200,000 compounds, 1.5% hits;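 active means inhibition above about 50% when tested at 10 µM, limit read from the data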
* hit, by the source's call; x = no result given. Most compounds without a hit are left out; they make up all but 2.2% or so of the library.

SMILES	FLuc act counter	APP 5'UTR act	TRAIL sens C8	PPC-1+TRAIL kill	NF-kB expr up	FLuc inhib CS
CC(C)(C)C(=O)Nc1ccc(C(=O)Nc2cccc(Oc3ccc(C(=O)O)c(C(=O)O)c3)c2)cc1	x	x	29.7	x	x	x
c1ccc(COc2ccc(OCCOCCn3cncn3)cc2)cc1	0.6	154.1*	18.1	-0.1	3.62*	40.6
CC1(C)Cc2cccc(OCC(=O)Nc3cc(S(C)(=O)=O)ccc3Cl)c2O1	x	x	1.7	x	x	x
S=C(c1ccc(-c2cccc(Cl)c2)o1)N1CCCCC1	0.5	180.2*	5.5	-3.7	1.51	53.6*
CN(c1ccccc1)S(=O)(=O)c1ccc(C(=O)NCc2ccccc2F)cc1	x	x	-17.2	x	x	x
O=C(/C=C/c1cn(CC(O)CN2CCCCC2)c2ccccc12)c1ccccc1 (stereo unspecified)	x	x	-8.0	-12.8	x	x
C/C(CC(=O)Nc1ccc2c(c1)OCCO2)=N\NC(=O)c1ccccn1	1	136.1*	-1.8	19.7	1.07	0.5
COCCn1c(C)cc(C(=O)CSc2nc3ccccc3s2)c1C	0.5	203.5*	24.9	35.9	0.68	46.3
COc1ccc(-c2csc(N3N=C(C)C(C)C3=O)n2)cc1 (stereo unspecified)	0.4	40.7	7.7	22.9	2.23	60.7*
Cc1ccc(-c2noc(-c3cccs3)n2)cc1	0.6	135.0*	35.8	21.8	7.89*	44.0
O=[N+]([O-])c1cc2cccnc2c2ncccc12	x	x	12.4	7.1	x	x
Cc1noc(N)c1C(=O)Nc1ccc(C(C)(C)C)cc1	0.3	74.7	55.6*	30.2	3.97*	67.1*
COc1cccc(NC(=O)c2ccc(CN3CCOCC3)cc2)c1	0.5	69.2	24.3	0.7	2.02	50.9*
Cc1sc2ncnc(Sc3nnnn3-c3ccccc3)c2c1C	1	-5.3	2.6	31.2	3.93*	-4.8
CCCCC[C@@H](C)N1C[C@H](COCc2ccccc2)Oc2cc(N3CC[C@@H](N(C)C)C3)ccc2S1(=O)=O	x	x	76.6*	x	x	x
C=CCn1c(SCC(N)=O)nc2scc(-c3ccc(C)o3)c2c1=O	0.8	166.6*	15.5	33.5	2.75	15.5
Cc1ccc2oc(=O)c(-c3ccc(O)cc3)c(C)c2c1	x	x	-0.6	x	x	x
c1ccc(CN=C2NN=C(c3cc4ccccc4o3)CS2)cc1	1	18.5	-9.8	-1.4	1.39	-1.5
COc1ccc(N=CC2=C(O)c3ccccc3C2=O)cc1	0.1	137.3*	88.0*	7.4	1.38	91.7*
COc1ccc(C2c3cc(OC)c(OC)cc3CC3C(=O)OCC32)cc1OC (stereo unspecified)	x	x	8.2	x	x	x
Cn1c(=N)n(CC(=O)O)c2ccccc21	1	0.9	-1.4	0.6	0.96	-0.4
Cc1csc(NC(=O)/C=C/c2ccc3c(c2)OCO3)n1	0.2	109.9	70.6*	56.7*	1.3	77.2*
Cc1cc(N/C=C/C(=O)c2cccs2)ccc1F	0.2	177.7*	45.2	9.1	7.58*	80.0*
CN[C@H]1C[C@H]2c3[nH]c4ccc(-c5ccc(OC)cc5)cc4c3CCN2C(=O)[C@H]1[C@H](C)O	x	x	1.8	x	x	x
CCC(=O)Nc1cccc(NC(=O)c2cc3ccccc3o2)c1	0.5	88.7	22.3	25.3	2.88	53.6*
SMILES	FLuc act counter	APP 5'UTR act	TRAIL sens C8	PPC-1+TRAIL kill	NF-kB expr up	FLuc inhib CS
Cc1csc(NC(=O)Nc2cccc(Cl)c2)n1	0.8	118.8	12.9	13.3	4.6*	19.1
Cc1cc(/C=C2/NC(=O)N(c3ccccc3)C2=O)c(C)n1-c1cccnc1	0.6	86.4	11.7	4.4	1.22	44.8
CCN(C(=O)COC(=O)c1ccccc1Nc1ccccc1)c1c(N)n(Cc2ccccc2)c(=O)[nH]c1=O	x	x	6.4	x	x	x
CCOc1ccc2nc(NC(=O)CN3CCN(CC)CC3)sc2c1	x	x	-3.6	x	x	x
Cc1nc(N)nc(N)c1-c1ccc(Cl)c(Cl)c1	x	x	81.9*	x	x	x
N/C(=N\OC(=O)c1ccco1)c1cccnc1	0.7	16.4	-0.5	-12.5	1.22	26.4
COc1ccc(NC(=O)c2ccc(-c3csc(C)n3)cc2)cc1	x	x	36.9	x	x	x
Cn1ncc(Br)c1C(=O)NC12CC3CC(CC(C3)C1)C2	1.1	18.0	-12.4	-4.4	1.12	-8.7
C/C(=N\Nc1nc2ccccc2[nH]1)c1ccc2c(c1)OCCO2	0.2	31.2	39.9	31.6	1	77.5*
Cc1ccc(C(=O)c2c3ccc([N+](=O)[O-])cc3[n+]([O-])n2CCCN)cc1	x	x	13.2	x	x	x
O=C(Cc1cccs1)N/N=C/C=C/c1ccccc1	1	33.7	9.0	-9.6	1.4	3.8
Cc1ccc(C(=O)/C=C/Nc2ccc([N+](=O)[O-])cc2Br)cc1	0.6	83.0	30.5	27.5	0.94	38.9
CCCCC1CCC(C(=O)N(CCC(C)C)c2c(N)n(CCCC)c(=O)[nH]c2=O)CC1 (stereo unspecified)	x	x	51.8*	x	x	x
CC(=O)c1ccc(Nc2ccc(-c3ccccc3F)nn2)cc1	0.4	145.7*	47.6	18.1	6.88*	57.7*
CCCC(=O)Nc1ccc2oc(-c3ccc(OC)c(Br)c3)nc2c1	0.9	49.0	6.3	-7.2	1.54	5.0
CCN(CC)C(=O)CCc1nnc(Cc2cccc(C(F)(F)F)c2)o1	1	112.8	1.8	24.7	3.3*	-1.9
CCOC(=O)C1CCN(C(=O)C2c3ccccc3C(=O)N(C)C2c2ccc(OC)cc2)CC1 (stereo unspecified)	1.1	-11.8	53.7*	27.2	0.83	-6.0
Cc1cc(C)nc(SCc2cc(=O)c(OC(=O)c3ccc(Br)o3)co2)n1	0.4	-3.8	24.7	-2.4	0.93	60.1*
O=C(NCc1cccc(Cl)c1)c1ccc(-n2ccnc2)c2ccoc12	x	x	-5.5	x	x	x
O=C(NCCCN1CCCC1=O)c1ccc2c(=O)n(-c3ccccc3F)c(=S)[nH]c2c1	1	5.8	-5.8	-6.7	1	-2.8
O=[N+]([O-])c1cc(S(=O)(=O)C(F)(F)F)ccc1Sc1nc2ccccc2[nH]1	1.1	-17.7	86.4*	10.9	0.65	-6.7
CCn1cc(C(=O)NCC(OC)OC)c(=O)c2cc(S(=O)(=O)N3CCCC3)ccc21	x	x	13.6	x	x	x
C/C(=N\Nc1nc2ccccc2[nH]1)c1ccccn1	x	x	58.4*	x	x	x
COc1ccc(-c2nc(-c3cccnc3)no2)cc1	x	x	40.6	24.4	x	x
CCOC(=O)C1=C(C)n2c(s/c(=C/c3cccc([N+](=O)[O-])c3)c2=O)=NC1c1ccc(O)c(OC)c1 (stereo unspecified)	1	1.9	4.5	11.7	6.84*	-4.9
SMILES	FLuc act counter	APP 5'UTR act	TRAIL sens C8	PPC-1+TRAIL kill	NF-kB expr up	FLuc inhib CS
N#C/C(=N\Nc1ccc(Cl)cc1)C(=N)N1CCCCC1	0.6	189.7*	21.3	11.7	7.41*	35.2
O=C(NCCc1nc2ccccc2[nH]1)/C(=C/c1ccc2c(c1)OCO2)NC(=O)c1ccccc1Cl	1	-6.0	-12.7	22.9	1.06	-3.1
O=C(CCCCCN1C(=O)c2ccccc2C1=O)Nc1ccc2c(c1)OCCO2	1	0.2	37.2	3.7	1.07	-3.2
COc1ccccc1-c1noc(-c2cccs2)n1	0.7	100.7	16.8	-1.6	3.76*	33.0
Cc1ccc(-c2noc(-c3ccccc3F)n2)cc1	0.4	173.8*	25.5	6.7	5.98*	56.7*
COc1cc(OC)cc(-c2c(Sc3ccccc3)c3cc(-c4ccc(OC)c(F)c4)ccc3n2C)c1	x	x	31.0	x	x	x
